Series [1] is described as follows: Population pharmacokinetics of teriparatide after subcutaneous injection. The series is classed as in vivo, postmenopausal women with osteoporosis. The procedure, abridged: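 Serum drug levels measured in a 360-patient subset at months 1, 3, 6, 12 and 18, one sample per visit within a 0–30 min, 30 min–1 h, 1–2 h, 2–3 h or 3–4 h postdose window. Serum stored at -70°C; two-site immunoradiometric assay using bead-bound capture and 125I-labelled detection antibodies to PTH 1–34. Standard curve 9.8–20,000 pg/ml; quantifiable range 50–2,000 pg/ml; accuracy and precision ±20%.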

Series [2] concerns serum calcium. The experiment in a line: Serum calcium pharmacodynamic response to teriparatide. The series is classed as in vivo, postmenopausal women with osteoporosis. Particulars: for predose serum calcium, mean ± SE: samples 16–24 h postdose. The procedure, abridged: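 Unadjusted total serum calcium measured in all patients at baseline and 4–6 h postdose at months 1, 3, 6, 12, 18 and 24, at three laboratories using identical, cross-calibrated methods. Samples falling 16–24 h postdose served as predose values.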

In series [3] the test system is serum calcium. Particulars: rats; subcutaneous injections every hour for six injections; cited from earlier work.
Series [4] is described as follows: Adverse events commonly associated with hypercalcemia, Fracture Prevention Trial. It counts as in vivo, postmenopausal women with osteoporosis. Particulars: teriparatide 20 μg/day; overall cohort (n = 541). In short, it runs like this:
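Events typical of hypercalcemia were collected throughout the trial in women randomized to once-daily subcutaneous teriparatide or placebo. They were tabulated for the whole teriparatide cohort and for the subset whose 4–6 h postdose serum calcium exceeded 10.6 mg/dl.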

The conditions of series [5]: cited from earlier work.
The conditions of series [6]: cited from earlier work. The source holds these as a separate data set.
The conditions of series [7]: cited from earlier work. This is another data set of the same source.
The mark [8] stands for this setting: comparing 10th and 90th percentiles of body weight (51–80 kg), population PK.
[9] abbreviates: female, human, serum, sc, 20 ug.
The mark [10] stands for this setting: daily injections of teriparatide 20 µg.
Where [11] appears, read: indirect-response PK–PD model, teriparatide 20 μg sc, 360 patients.

Read-outs that look alike come from different tables or passages of the source.

In the case of `CC[C@H](C)[C@H](NC(=O)[C@H](CCC(=O)O)NC(=O)[C@H](CO)NC(=O)[C@@H](NC(=O)[C@@H](N)CO)C(C)C)C(=O)N[C@@H](CCC(N)=O)C(=O)N[C@@H](CC(C)C)C(=O)N[C@@H](CCSC)C(=O)N[C@@H](Cc1cnc[nH]1)C(=O)N[C@@H](CC(N)=O)C(=O)N[C@@H](CC(C)C)C(=O)NCC(=O)N[C@@H](CCCCN)C(=O)N[C@@H](Cc1cnc[nH]1)C(=O)N[C@@H](CC(C)C)C(=O)N[C@@H](CC(N)=O)C(=O)N[C@@H](CO)C(=O)N[C@@H](CCSC)C(=O)N[C@@H](CCC(=O)O)C(=O)N[C@@H](CCCN=C(N)N)C(=O)N[C@H](C(=O)N[C@@H](CCC(=O)O)C(=O)N[C@@H](Cc1c[nH]c2ccccc12)C(=O)N[C@@H](CC(C)C)C(=O)N[C@@H](CCCN=C(N)N)C(=O)N[C@@H](CCCCN)C(=O)N[C@@H](CCCCN)C(=O)N[C@@H](CC(C)C)C(=O)N[C@@H](CCC(N)=O)C(=O)N[C@@H](CC(=O)O)C(=O)N[C@H](C(=O)N[C@@H](Cc1cnc[nH]1)C(=O)N[C@@H](CC(N)=O)C(=O)N[C@@H](Cc1ccccc1)C(=O)O)C(C)C)C(C)C` [teriparatide, recombinant human parathyroid hormone (rhPTH[1–34])], the “total duration of exposure to the peptide” value in series [1] (20 μg sc once daily) is given as “approximately 4 h”. Also, the “duration of exposure above basal endogenous PTH concentrations (28 pg/ml)” value in series [1] (20 μg sc, molar basis, concentration–time profile extrapolated to infinite time) was “about 4 h”. Moreover, in series [1] (setting [8]), the “prolongation in Tmax in heavier patients” value came to 2.3 min and the “reduction in Cmax in heavier patients” value turned out to be 26%. Further, in series [1] (setting [9]), the CL/F (commonly clearance divided by bioavailability, as obtained after extravascular dosing) is about 1030 mL/min; the Tmax (usually the time from dosing to the highest level) was about 30 min; the level at 3 h is under 0.05 ng/mL. The “slower rate of absorption, thigh vs abdominal wall injection” value in series [1] (population PK covariate estimate, 20 μg sc) was 21%. Also, in series [1] (population PK model, 20 μg sc), the “half-life based upon Ka (ln 2/Ka)” value is listed as 1.1 h. In the series with serum calcium [2] (1 month, teriparatide 20 μg), the “predose serum calcium, mean ± SE” value came out at 9.19 ± 0.03 mg/dL. Also, the “predose serum calcium, mean ± SE” value in the series on serum calcium [2] (3 months, teriparatide 20 μg) worked out at 9.12 ± 0.08 mg/dL. Also, the “predose serum calcium, mean ± SE” value in the series on serum calcium [2] (6 months, teriparatide 20 μg) turned out to be 9.29 ± 0.03 mg/dL. Besides, in the series with serum calcium [2] (12 months, teriparatide 20 μg), the “predose serum calcium, mean ± SE” value was 9.40 ± 0.03 mg/dL. Besides, the “predose serum calcium, mean ± SE” value in the series on serum calcium [2] (18 months, teriparatide 20 μg) was found to be 9.30 ± 0.08 mg/dL. In the series on serum calcium [2] (24 months, teriparatide 20 μg), the “predose serum calcium, mean ± SE” value was determined as 9.26 ± 0.05 mg/dL. Besides, in the series on serum calcium [2] (setting [10]), the “time after dosing at which serum calcium begins to increase” value was “approximately 2 h” and the “time of maximum serum calcium concentration/effect after dosing” value was 4.25 h. In addition, the “Emax, maximum calcemic response” value with serum calcium [2] (indirect-response PK–PD model, 62% CV) was 19.5%. The “EC50, teriparatide concentration required to produce 50% of the maximum calcium effect” value with serum calcium [2] (indirect-response PK–PD model, serum teriparatide) worked out at 0.054 ng/mL. For the same compound, in the series with serum calcium [2] (setting [11]), the “Kin, zero-order production rate for change in serum calcium” value is given as 1.1 mg/(dl · hour) and the “Kout, first-order dissipation rate for calcium response” value was 0.12 h⁻¹. Also, in the series with serum calcium [2] (teriparatide 20 μg), the “patients with a predose serum calcium >11.0 mg/dl” value is given as “no”. Also, the “patients with serum calcium above the upper limit of normal (10.6 mg/dl) 4–6 h after dosing” value with serum calcium [2] (teriparatide 20 µg group, fifty patients, placebo 1.1%) was 9.4%. Moreover, in the series with serum calcium [2] (teriparatide 20 µg sc daily), the “time after dosing at which serum calcium begins to decline” value is recorded as “approximately 6 h” and the “time after each dose by which serum calcium returned to predose levels” value fell in the range of 16 to 24 h. In the series on serum calcium [2] (teriparatide 20 μg sc daily, median 21 months' treatment), the persistent hypercalcemia entry was “not observed”. For the same compound, the “patients with a predose serum calcium value >10.6 mg/dl” value in the series with serum calcium [2] (teriparatide 20 μg, 1/223 patients) is reported as 0.4%. In addition, in the series with serum calcium [3], the “sustained elevated serum calcium concentrations” value was “sustained elevated serum calcium concentrations occurred”. In series [4], the Abdominal pain was 48 (8.9%) n (%), the Anorexia was 8 (1.5%) n (%), the Arrhythmias is reported as 9 (1.7%) n (%) and the Constipation was 32 (5.9%) n (%). Besides, in series [4], the Depression was 21 (3.9%) n (%), the Headache was 44 (8.1%) n (%), the Hypertension is on record as 41 (7.6%) n (%) and the Nausea is listed as 51 (9.4%) n (%). In series [4], the Pancreatitis is 1 (0.2%) n (%), the Peptic ulcer/gastritis is given as 8 (1.5%) n (%) and the Vomiting is recorded as 19 (3.5%) n (%). Besides, in series [5], the bioavailability (in general, the share of a dose that reaches the circulation, judged against a reference dose that is usually intravenous) was 95%; the half-life following injection was 60 min; the “time to peak concentration following injection” value is 30 min. Further, the “true elimination half-life following intravenous administration” value in series [5] (intravenous) is recorded as 5 min.

As to “rhPTH(1–84): full human recombinant PTH, available for treatment of osteoporosis in some countries at a daily dose of 100 μg”, the bioavailability in series [6] is reported as 55%. Also, the apparent terminal half-life in series [6] (sc) is 90 to 150 min. In addition, in series [6] (single-dose sc, dose range 0.02–5.0 μg/kg), the “time of first peak of serum concentration–time profile after dosing” value is 5 to 10 min.

As for parathyroid hormone [PTH], the “half-life (clearance of the endogenous hormone)” value in series [7] is under 2 min.

The values above are taken from article PMC2978887 (Calcified Tissue International, 2010).
